Measured values of several laboratories.
Cell line: MIA PaCa-2
Observed: cell growth or viability

SMILES	test	setting	measurement	value
CNC(=O)c1ccccc1Nc1cc(Nc2ccc(N3CCOCC3)cc2OC)ncc1C(F)(F)F	MTT	48 h	IC50	1.77 µM
COc1ccc2c(C(=O)C(C#N)=Cc3cn(C)c4ccccc34)c[nH]c2c1	MTT	48 h	IC50	> 40 µM
N#CSCc1cc(=O)oc2cc(O)ccc12	SRB		GI50	5.3 µM
CCCOc1ccc2[nH]cc(C(=O)C(C#N)=Cc3cn(CC)c4ccccc34)c2c1	MTT	48 h	IC50	5.3 µM
CC1=CC(=O)C(C(C)C)=CC1=O	SRB	48 h	IC50	33.2 µM
O=C1C(Cl)=C(NCCN2CCOCC2)C(=O)c2ccccc21	MTT		IC50	19.7 µM
Cc1cc(=O)oc2cc(OCCCCSC#N)ccc12	SRB		GI50	6.3 µM
Cc1sc2c(c1C)C(c1ccc(Cl)cc1)=N[C@@H](CC(=O)NCCCCNC(=O)COc1cccc3c1C(=O)N(C1CCC(=O)NC1=O)C3=O)c1nnc(C)n1-2 (some centres unmarked)	CCK-8	72 h	IC50	> 10 µM
O=C1C(Cl)=C(NCCCN2CCCCC2)C(=O)c2ccccc21	MTT		IC50	4.75 µM
CCOc1ccc2[nH]cc(C(=O)C(C#N)=Cc3cn(C)c4ccccc34)c2c1	MTT	48 h	IC50	1.35 µM
CC(=O)N1CCC(Nc2cc(C(=O)NC[C@H](O)CN3CCc4ccccc4C3)ncn2)CC1	CCK-8	72 h	IC50	> 100 µM
